What follows are compounds tested on Osteoclast-like (assay: Percent inhibition of tartrate resistant acid phosphatase positive osteoclast like multinucleated cells formation by 1-alpha, 25-dihydroxy vitamin D3 in mouse bone marrow cells).
Assay type: functional
Design: concentration or dose not given beside the values
In short: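 Run as a co-culture assay. Formation of osteoclast-like multinucleated cells was induced with 1α,25-dihydroxy vitamin D₃.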
CCC(C)C(NC(=O)[C@]12CCC(C)(C)C[C@H]1C1=CC[C@@H]3[C@@]4(C)CC[C@H](O)C(C)(C)C4CC[C@@]3(C)[C@]1(C)CC2)C(=O)O (stereo partly specified) showed an Inhibition of 53.5%. In the case of CC(C)C(NC(=O)[C@]12CCC(C)(C)C[C@H]1C1=CC[C@@H]3[C@@]4(C)CC[C@H](O)C(C)(C)C4CC[C@@]3(C)[C@]1(C)CC2)C(=O)O (stereo partly specified), the Inhibition is reported as 41.3%. With CC(NC(=O)[C@]12CCC(C)(C)C[C@H]1C1=CC[C@@H]3[C@@]4(C)CC[C@H](O)C(C)(C)C4CC[C@@]3(C)[C@]1(C)CC2)C(=O)O (stereo partly specified) the Inhibition was 87.8%. CC1(C)CC[C@]2(C(=O)O)CC[C@]3(C)C(=CC[C@@H]4[C@@]5(C)CC[C@H](O)C(C)(C)C5CC[C@]43C)[C@@H]2C1 (stereo partly specified) showed an Inhibition of 27.6%. CC1(C)CC[C@]2(C(=O)N3CCCC3C(=O)O)CC[C@]3(C)C(=CC[C@@H]4[C@@]5(C)CC[C@H](O)C(C)(C)C5CC[C@]43C)[C@@H]2C1 (stereo partly specified) gave an Inhibition of 21%. CC1(C)CC[C@]2(C(=O)N3CCCC3C(=O)O)CC[C@]3(C)C(=CC(=O)[C@@H]4[C@@]5(C)CC[C@H](O)C(C)(C)C5CC[C@]43C)[C@@H]2C1 (stereo partly specified) showed an Inhibition of 40.3%. CC1(C)CC[C@]2(C(=O)NC(Cc3ccccc3)C(=O)O)CC[C@]3(C)C(=CC[C@@H]4[C@@]5(C)CC[C@H](O)C(C)(C)C5CC[C@]43C)[C@@H]2C1 (stereo partly specified) gave an Inhibition of 16.3%. Work on CC1(C)CC[C@]2(C(=O)O)CC[C@]3(C)C(=CC(=O)[C@@H]4[C@@]5(C)CC[C@H](O)C(C)(C)C5CC[C@]43C)[C@@H]2C1 (stereo partly specified) yielded an Inhibition of 38.5%. With CC(C)C(NC(=O)[C@]12CCC(C)(C)C[C@H]1C1=CC(=O)[C@@H]3[C@@]4(C)CC[C@H](O)C(C)(C)C4CC[C@@]3(C)[C@]1(C)CC2)C(=O)O (stereo partly specified) the Inhibition was 59%. CCC(C)C(NC(=O)[C@]12CCC(C)(C)C[C@H]1C1=CC(=O)[C@@H]3[C@@]4(C)CC[C@H](O)C(C)(C)C4CC[C@@]3(C)[C@]1(C)CC2)C(=O)O (stereo partly specified) was tested, and the Inhibition was 62%. Compound CC1(C)CC[C@]2(C(=O)NCC(=O)O)CC[C@]3(C)C(=CC(=O)[C@@H]4[C@@]5(C)CC[C@H](O)C(C)(C)C5CC[C@]43C)[C@@H]2C1 (stereo partly specified) has an Inhibition of 83.3%. Work on CC1(C)CC[C@]2(C(=O)NC(Cc3ccccc3)C(=O)O)CC[C@]3(C)C(=CC(=O)[C@@H]4[C@@]5(C)CC[C@H](O)C(C)(C)C5CC[C@]43C)[C@@H]2C1 (stereo partly specified) yielded an Inhibition of 36.5%. With CC(C)CC(NC(=O)[C@]12CCC(C)(C)C[C@H]1C1=CC[C@@H]3[C@@]4(C)CC[C@H](O)C(C)(C)C4CC[C@@]3(C)[C@]1(C)CC2)C(=O)O (stereo partly specified) the Inhibition was 51.2%. Compound CC(NC(=O)[C@]12CCC(C)(C)C[C@H]1C1=CC(=O)[C@@H]3[C@@]4(C)CC[C@H](O)C(C)(C)C4CC[C@@]3(C)[C@]1(C)CC2)C(=O)O (stereo partly specified) has an Inhibition of 76.3%. Compound CC(C)CC(NC(=O)[C@]12CCC(C)(C)C[C@H]1C1=CC(=O)[C@@H]3[C@@]4(C)CC[C@H](O)C(C)(C)C4CC[C@@]3(C)[C@]1(C)CC2)C(=O)O (stereo partly specified) has an Inhibition of 69.5%. CC1(C)CC[C@]2(C(=O)NCC(=O)O)CC[C@]3(C)C(=CC[C@@H]4[C@@]5(C)CC[C@H](O)C(C)(C)[C@@H]5CC[C@]43C)[C@@H]2C1 was tested, and the Inhibition was 61.5%.

Source: ChEMBL document CHEMBL1144339, “Synthesis and activity of oleanolic acid derivatives, a novel class of inhibitors of osteoclast formation” (2005)
